Measurements reported in publication PMC12124217 (RSC Medicinal Chemistry, 2025).

Key:
MDA-MB-468 (EGFR+) cells = assay: MTT cell viability assay; type: cell-based; conditions: neat CD, up to concentrations as high as 100 μM
Procedure, shortened: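 MDA-MB-468 cells were treated with test compound alone or as cyclodextrin complexes, then read out by MTT. Complex stocks were made by shake-flask and passed through a 0.45 μm filter. […] Values are the mean of 10 replicates ± standard deviation.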

[1] = cited from earlier work
[2] = Phase-solubility study of tcyDTDO with BCD; type: physicochemical; conditions: BCD with saturated tcyDTDO, 25.0 °C
[3] = advertised; ref Millipore Sigma; cited from earlier work

| SMILES | Effect on cell viability (MDA-MB-468 (EGFR+) cells) | Cavity volume, literature [1] [Å^3] | Highest achievable concentration of CD in solution [2] [mM] | Solubility in water [3] |
| --- | --- | --- | --- | --- |
| OC[C@H]1O[C@@H]2O[C@H]3[C@H](O)[C@@H](O)[C@@H](O[C@H]4[C@H](O)[C@@H](O)[C@@H](O[C@H]5[C@H](O)[C@@H](O)[C@@H](O[C@H]6[C@H](O)[C@@H](O)[C@@H](O[C@H]7[C@H](O)[C@@H](O)[C@@H](O[C@H]8[C@H](O)[C@@H](O)[C@@H](O[C@H]1[C@H](O)[C@H]2O)O[C@@H]8CO)O[C@@H]7CO)O[C@@H]6CO)O[C@@H]5CO)O[C@@H]4CO)O[C@@H]3CO [BCD, beta-cyclodextrin] | did not have any significant adverse effect on cell viability | 262 | 4.43 |  |
| CC(O)COC[C@H]1O[C@@H]2O[C@H]3[C@H](O)[C@@H](O)[C@@H](O[C@H]4[C@H](O)[C@@H](O)[C@@H](O[C@H]5[C@H](O)[C@@H](O)[C@@H](O[C@H]6[C@H](O)[C@@H](O)[C@@H](O[C@H]7[C@H](O)[C@@H](O)[C@@H](O[C@H]8[C@H](O)[C@@H](O)[C@@H](O[C@H]1[C@H](O)[C@H]2O)O[C@@H]8COCC(C)O)O[C@@H]7COCC(C)O)O[C@@H]6COCC(C)O)O[C@@H]5COCC(C)O)O[C@@H]4COCC(C)O)O[C@@H]3COCC(C)O (stereo partly drawn) [HPB, 2-hydroxypropyl-beta-cyclodextrin] | did not have any significant adverse effect on cell viability |  |  | roughly 45 g per 100 mL |
